Published values from different studies.
Protocols differ between the studies behind these lines.
Target: MAP kinase-activated protein kinase 3 (MAPKAPK3, Homo sapiens, UniProt Q16644)

N#CCCc1ccc2c(c1)-c1[nH]c3ccc([N+](=O)[O-])cc3c1CC(=O)N2 gave a remaining signal of 96.8% (cell-free assay; 0.5 µM).
CN1CC(Oc2cnc(C#N)cc2-c2ccn3nc(NC(=O)C4CC4)cc3c2)C1 has an inhibition of -1% (enzyme activity, inhibitor; 1 µM).
COc1cccc2c(NCc3ccccc3)nc(-n3c(N)nc4ccccc43)nc12 has an inhibition of -7.4% (target engagement in cells, inhibitor, chemoproteomics; 20 mM).
The remaining activity of FC(F)c1nc2ccccc2n1-c1nc(N2CCOCC2)nc(N2CCOCC2)n1 is reported as 97% (enzyme activity, inhibitor; 10 µM).
COc1cc(Nc2cnc(C#N)c(O[C@H](C)CN(C)C)n2)ncc1-c1cnn(C)c1 gave a remaining activity of 80% (enzyme activity, inhibitor, radiometric; 10 µM).
For Cn1c(=O)n(-c2ccc(C(C)(C)C#N)cc2)c2c3cc(-c4cnc5ccccc5c4)ccc3ncc21, the remaining activity was 110% (enzyme activity, inhibitor; 10 µM).
The inhibition of CNC(=O)c1cc(Oc2ccc(NC(=O)Nc3ccc(Cl)c(C(F)(F)F)c3)cc2)ccn1 is reported as -5% (enzyme activity, inhibitor; 10 µM).
For O=C1Nc2ccc(Cl)cc2C1=Cc1cc(Cl)c(O)c(Cl)c1, the remaining signal was 88.4% (cell-free assay; 0.5 µM).
FC(F)(F)Oc1cccc(-c2cnc3ccc(-c4ccncc4)nn23)c1 gave an activity vs control of 107% (enzyme activity, inhibitor, radiometric; 1 µM).
The inhibition of COc1cc2ncnc(Nc3ccc(Oc4ccccc4)c(C)c3C)c2cc1OC is reported as -14% (enzyme activity, inhibitor; 1 µM).
The remaining activity of CC(C)(O)[C@H]1CC[C@H](Nc2ccc3ncc(-c4cccc(C(F)(F)F)c4)n3n2)CC1 is reported as 103% (enzyme activity, inhibitor; 1 µM).
With Cc1ccc(Nc2nccc(N(C)c3ccc4c(C)n(C)nc4c3)n2)cc1S(N)(=O)=O the inhibition was -3% (enzyme activity, inhibitor; 10 µM).
The remaining activity of CC(C)(C)c1nc2c(s1)c1nc(N)ncc1c1ccc(NS(=O)(=O)c3c(F)cccc3F)c(F)c12 is reported as 93% (enzyme activity, inhibitor, radiometric; 1 µM).
For O=C(Nc1cnn(-c2csc(C(=O)NC3COC3)c2)c1)Nc1c(F)cccc1Cl, the remaining activity was 95.6% (enzyme activity, inhibitor; 5 µM).
For CCN(CC)CCNC(=O)c1c(C)[nH]c(/C=C2\C(=O)Nc3ccc(F)cc32)c1C, the inhibition was -10% (enzyme activity, inhibitor; 0.3 µM).
The activity vs control of COc1cc(/C=C/C(=O)CC(=O)/C=C/c2ccc(O)c(OC)c2)ccc1O is reported as 76% (enzyme activity, inhibitor; 1 µM).
For CCCCNc1ncc2c(-c3ccc(F)cc3)nn(C[C@H]3CC[C@H](N)CC3)c2n1, the inhibition was 6.1% (target engagement in cells, inhibitor, chemoproteomics; 20 mM).
CCCS(=O)(=O)Nc1ccc(F)c(C(=O)c2c[nH]c3ncc(-c4ccc(Cl)cc4)cc23)c1F gave an inhibition of less than 10% (enzyme activity, inhibitor; 1 µM).
